In ChEMBL document CHEMBL3232791, “Synthesis and antibacterial evaluation of amino acid-antibiotic conjugates” (2014):

What was measured:
Assay type in all cases: functional
[1] = tested on: Bacillus subtilis; assay: Antibacterial activity against Bacillus subtilis 168 assessed as growth inhibition at 10 ug/ml after 16 hrs by spectrophotometric analysis; settings: subsp. subtilis str. 168, 16 h, read-out: GI
Method in brief: (§1)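 Growth inhibition read as OD600 on 300 µL culture samples, with untreated control cultures taken as maximum growth. Percent inhibition = (OD600 control − OD600 treated) × 100 / OD600 control. Parent antibiotics and their conjugates were run in parallel at three concentrations per compound, in biological duplicate.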

[2] = tested on: Staphylococcus aureus; assay: Antibacterial activity against Staphylococcus aureus RN4220 assessed as growth inhibition at 200 ug/ml after 16 hrs by spectrophotometric analysis; settings: RN4220, 16 h, read-out: GI; method in brief: as §1
[3] = tested on: Escherichia coli; assay: Antibacterial activity against Escherichia coli DH5alpha assessed as growth inhibition at 10 ug/ml after 16 hrs by spectrophotometric method; settings: DH5[alpha], read-out: GI; method in brief: as §1
[4] = tested on: Bacillus subtilis; assay: Antibacterial activity against Bacillus subtilis 168 assessed as growth inhibition at 40 ug/ml after 16 hrs by spectrophotometric analysis; settings: subsp. subtilis str. 168, 16 h, read-out: GI; method in brief: as §1
[5] = tested on: Staphylococcus aureus; assay: Antibacterial activity against Staphylococcus aureus RN4220 assessed as growth inhibition at 100 ug/ml after 16 hrs by spectrophotometric analysis; settings: RN4220, 16 h, read-out: GI; method in brief: as §1
[6] = tested on: Staphylococcus aureus; assay: Antibacterial activity against Staphylococcus aureus RN4220 assessed as growth inhibition at 50 ug/ml after 16 hrs by spectrophotometric analysis; settings: RN4220, 16 h, read-out: GI; method in brief: as §1
[7] = tested on: Bacillus subtilis; assay: Antibacterial activity against Bacillus subtilis 168 assessed as growth inhibition at 20 ug/ml after 16 hrs by spectrophotometric analysis; settings: subsp. subtilis str. 168, 16 h, read-out: GI; method in brief: as §1
[8] = tested on: Escherichia coli; assay: Antibacterial activity against Escherichia coli DH5alpha assessed as growth inhibition at 2.5 ug/ml after 16 hrs by spectrophotometric method; settings: DH5[alpha], read-out: GI; method in brief: as §1
[9] = tested on: Escherichia coli; assay: Antibacterial activity against Escherichia coli DH5alpha assessed as growth inhibition at 5 ug/ml after 16 hrs by spectrophotometric method; settings: DH5[alpha], read-out: GI; method in brief: as §1
[10] = tested on: Pseudomonas aeruginosa; assay: Antibacterial activity against Pseudomonas aeruginosa PAO1 assessed as growth inhibition at 20 ug/ml after 16 hrs by spectrophotometric analysis; settings: PAO1, 16 h, read-out: GI; method in brief: as §1
[11] = tested on: Staphylococcus aureus; assay: Antibacterial activity against Staphylococcus aureus RN4220 assessed as growth inhibition at 30 ug/ml after 16 hrs by spectrophotometric analysis; settings: RN4220, 16 h, read-out: GI; method in brief: as §1
[12] = tested on: Escherichia coli; assay: Antibacterial activity against Escherichia coli DH5alpha assessed as growth inhibition at 3 ug/ml after 16 hrs by spectrophotometric method; settings: DH5[alpha], read-out: GI; method in brief: as §1
[13] = tested on: Staphylococcus aureus; assay: Antibacterial activity against Staphylococcus aureus RN4220 assessed as growth inhibition at 15 ug/ml after 16 hrs by spectrophotometric analysis; settings: RN4220, 16 h, read-out: GI; method in brief: as §1
[14] = tested on: Escherichia coli; assay: Antibacterial activity against Escherichia coli DH5alpha assessed as growth inhibition at 1.5 ug/ml after 16 hrs by spectrophotometric method; settings: DH5[alpha], read-out: GI; method in brief: as §1
[15] = tested on: Escherichia coli; assay: Antibacterial activity against Escherichia coli DH5alpha assessed as growth inhibition at 0.75 ug/ml after 16 hrs by spectrophotometric method; settings: DH5[alpha], read-out: GI; method in brief: as §1
[16] = tested on: Staphylococcus aureus; assay: Antibacterial activity against Staphylococcus aureus RN4220 assessed as growth inhibition at 60 ug/ml after 16 hrs by spectrophotometric analysis; settings: RN4220, 16 h, read-out: GI; method in brief: as §1
[17] = tested on: Pseudomonas aeruginosa; assay: Antibacterial activity against Pseudomonas aeruginosa PAO1 assessed as growth inhibition at 40 ug/ml after 16 hrs by spectrophotometric analysis; settings: PAO1, 16 h, read-out: GI; method in brief: as §1
[18] = tested on: Pseudomonas aeruginosa; assay: Antibacterial activity against Pseudomonas aeruginosa PAO1 assessed as growth inhibition at 10 ug/ml after 16 hrs by spectrophotometric analysis; settings: PAO1, 16 h, read-out: GI; method in brief: as §1
[19] = tested on: Bacillus subtilis; assay: Antibacterial activity against Bacillus subtilis 168 assessed as growth inhibition at 5 ug/ml after 16 hrs by spectrophotometric analysis; settings: subsp. subtilis str. 168, 16 h, read-out: GI; method in brief: as §1

| SMILES | inhibition of growth at 10 µg/mL [1] [%] | inhibition of growth at 200 µg/mL [2] [%] | inhibition of growth at 10 µg/mL [3] [%] | inhibition of growth at 40 µg/mL [4] [%] | inhibition of growth at 100 µg/mL [5] [%] | inhibition of growth at 50 µg/mL [6] [%] | inhibition of growth at 20 µg/mL [7] [%] | inhibition of growth at 2.5 µg/mL [8] [%] | inhibition of growth at 5 µg/mL [9] [%] | inhibition of growth at 20 µg/mL [10] [%] | inhibition of growth at 30 µg/mL [11] [%] | inhibition of growth at 3 µg/mL [12] [%] | inhibition of growth at 15 µg/mL [13] [%] | inhibition of growth at 1.5 µg/mL [14] [%] | inhibition of growth at 0.75 µg/mL [15] [%] | inhibition of growth at 60 µg/mL [16] [%] | inhibition of growth at 40 µg/mL [17] [%] | inhibition of growth at 10 µg/mL [18] [%] | inhibition of growth at 5 µg/mL [19] [%] |
| --- | --- | --- | --- | --- | --- | --- | --- | --- | --- | --- | --- | --- | --- | --- | --- | --- | --- | --- | --- |
| CCn1cc(C(=O)O)c(=O)c2cnc(N3CCN(C(=O)CNC(=O)OCc4ccccc4)CC3)nc21 | 88.2 | 57.4 | -8.93 | 91.7 | 52.2 | 32.9 | -7.68 | -13.4 | -11.1 |  |  |  |  |  |  |  |  |  |  |
| CCn1cc(C(=O)O)c(=O)c2cnc(N3CCN(C(=O)[C@H](C)NC(=O)OCc4ccccc4)CC3)nc21 | 90.3 | 63 | 1.75 | 60.1 | 55.4 | 38 | 5.34 | -12 | -12.1 |  |  |  |  |  |  |  |  |  |  |
| CCn1cc(C(=O)O)c(=O)c2cnc(N3CCN(C(=O)[C@@H](NC(=O)OCc4ccccc4)C(C)C)CC3)nc21 | 4.69 | 70.6 | 27.2 | 78.2 | 60 | 45.7 | 17 | -9.71 | -6.67 |  |  |  |  |  |  |  |  |  |  |
| CCn1cc(C(=O)O)c(=O)c2cnc(N3CCN(C(=O)[C@H](Cc4ccccc4)NC(=O)OCc4ccccc4)CC3)nc21 | 6.09 | 72.9 | 9.45 | 77 | 60.1 | 49.6 | 13.8 | -11.5 | -6.38 |  |  |  |  |  |  |  |  |  |  |
| CCn1cc(C(=O)O)c(=O)c2cnc(N3CCN(C(=O)[C@H](CCCCNC(=O)OCc4ccccc4)NC(=O)OCc4ccccc4)CC3)nc21 | -7.86 | 52.4 | -6.9 | 89.9 | 28.2 | -20.2 | -4.87 | -13.2 | -9.63 |  |  |  |  |  |  |  |  |  |  |
| CCn1cc(C(=O)O)c(=O)c2cc(F)c(N3CCN(C(=O)CNC(=O)OCc4ccccc4)CC3)cc21 | 90.2 |  |  |  |  |  | 89.5 |  |  | 10.6 | 85.7 | 20.8 | 83.6 | 9.75 | 5.96 | 88.5 | 81.5 | -16.2 | 91.6 |
| CCn1cc(C(=O)O)c(=O)c2cc(F)c(N3CCN(C(=O)[C@H](C)NC(=O)OCc4ccccc4)CC3)cc21 | 91.4 |  |  |  |  |  | 90.5 |  |  | -14.2 | 81.8 | 3.52 | 74.1 | -0.24 | 0.21 | 91 | 20.5 | -26.8 | 92.2 |
| CCn1cc(C(=O)O)c(=O)c2cc(F)c(N3CCN(C(=O)C(C)NC(=O)OCc4ccccc4)CC3)cc21 (stereo not drawn) | 91.4 |  |  |  |  |  | 90.3 |  |  | -19.8 | 77.9 | 0.77 | 51.5 | 1.25 | -4.73 | 86.1 | 25.8 | -25.7 | 92.3 |
| CCn1cc(C(=O)O)c(=O)c2cc(F)c(N3CCN(C(=O)[C@H](Cc4ccccc4)NC(=O)OCc4ccccc4)CC3)cc21 | 61.1 |  |  |  |  |  | 90.1 |  |  | -18.6 | 89.6 | 0.54 | 12 | 3.79 | -0.95 | 92.7 | 5.69 | -28 | 49.1 |
